The source of these data is ChEMBL document CHEMBL3352666, “Human Toll-like receptor 8-selective agonistic activities in 1-alkyl-1H-benzimidazol-2-amines” (J Med Chem, 2014).

The target of test [1] is T1, Toll-like receptor 8 (Homo sapiens) (UniProt Q9NR97).
T1 sequence (whole entry): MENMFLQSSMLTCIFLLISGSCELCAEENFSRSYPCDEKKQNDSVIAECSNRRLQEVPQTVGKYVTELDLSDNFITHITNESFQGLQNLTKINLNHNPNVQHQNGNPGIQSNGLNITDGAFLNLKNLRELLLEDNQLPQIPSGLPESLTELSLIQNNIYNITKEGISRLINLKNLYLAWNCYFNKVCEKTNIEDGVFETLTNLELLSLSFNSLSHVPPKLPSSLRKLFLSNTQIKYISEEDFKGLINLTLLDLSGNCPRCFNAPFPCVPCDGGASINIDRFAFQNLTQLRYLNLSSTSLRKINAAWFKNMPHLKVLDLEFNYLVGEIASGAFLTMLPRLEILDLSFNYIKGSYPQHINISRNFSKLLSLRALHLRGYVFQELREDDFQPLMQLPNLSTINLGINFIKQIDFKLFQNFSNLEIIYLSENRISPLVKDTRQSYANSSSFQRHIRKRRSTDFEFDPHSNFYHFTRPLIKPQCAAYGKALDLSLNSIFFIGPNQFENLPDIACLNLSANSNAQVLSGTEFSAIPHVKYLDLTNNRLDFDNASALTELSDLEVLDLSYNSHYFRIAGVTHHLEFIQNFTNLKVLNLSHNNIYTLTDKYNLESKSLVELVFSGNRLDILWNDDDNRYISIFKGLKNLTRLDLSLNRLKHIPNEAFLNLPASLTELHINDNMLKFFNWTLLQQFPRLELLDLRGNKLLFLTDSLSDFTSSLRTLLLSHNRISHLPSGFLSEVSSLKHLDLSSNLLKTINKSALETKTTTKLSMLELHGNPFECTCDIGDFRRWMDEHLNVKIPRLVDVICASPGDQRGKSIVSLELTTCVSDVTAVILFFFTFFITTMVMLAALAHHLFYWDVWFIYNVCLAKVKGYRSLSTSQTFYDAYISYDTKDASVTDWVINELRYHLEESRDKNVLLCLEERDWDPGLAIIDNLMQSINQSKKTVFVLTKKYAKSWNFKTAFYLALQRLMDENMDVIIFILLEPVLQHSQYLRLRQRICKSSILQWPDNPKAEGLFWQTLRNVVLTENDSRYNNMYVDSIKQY
Put plainly: Induction of TLR8-mediated IFN-gamma in human PBMC after 12 hrs by immunoassay. The method, boiled down:
(§1)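 Fresh PBMCs were isolated from venous blood on Ficoll-Hypaque gradients and plated at 10^5 cells in 100 µL per well. They were stimulated 12 h with graded compound concentrations. Centrifuged supernatants were assayed in duplicate by multiplexed analyte-specific cytokine bead array.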

Test [2] has as its target T1, Toll-like receptor 8 (Homo sapiens). Put plainly: Induction of TLR8-mediated IL-12p40 in human PBMC after 12 hrs by immunoassay. In short, it runs like this:
as §1

Test [3] can be described thus: Upregulation of CD69 expression in human NK cells at 0.1 to 10 ug/ml measured after overnight incubation by flow cytometry. Type of test: functional, cell-based. In short, it runs like this:
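Heparin-anticoagulated whole blood from healthy volunteers was stimulated with graded concentrations at 37 °C overnight. It was then stained 30 min at 37 °C in the dark with CD3-PE, CD56-APC and CD69-PE-Cy7, followed by one-step erythrocyte lysis and fixation. NK cells were gated as CD3-CD56+ from 100,000 events. Values are means of duplicates from a representative experiment.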

For test [4], the target named is T2, Nucleotide-binding oligomerization domain-containing protein 1 (Homo sapiens, UniProt Q9Y239).
T2 sequence (Q9Y239 whole entry): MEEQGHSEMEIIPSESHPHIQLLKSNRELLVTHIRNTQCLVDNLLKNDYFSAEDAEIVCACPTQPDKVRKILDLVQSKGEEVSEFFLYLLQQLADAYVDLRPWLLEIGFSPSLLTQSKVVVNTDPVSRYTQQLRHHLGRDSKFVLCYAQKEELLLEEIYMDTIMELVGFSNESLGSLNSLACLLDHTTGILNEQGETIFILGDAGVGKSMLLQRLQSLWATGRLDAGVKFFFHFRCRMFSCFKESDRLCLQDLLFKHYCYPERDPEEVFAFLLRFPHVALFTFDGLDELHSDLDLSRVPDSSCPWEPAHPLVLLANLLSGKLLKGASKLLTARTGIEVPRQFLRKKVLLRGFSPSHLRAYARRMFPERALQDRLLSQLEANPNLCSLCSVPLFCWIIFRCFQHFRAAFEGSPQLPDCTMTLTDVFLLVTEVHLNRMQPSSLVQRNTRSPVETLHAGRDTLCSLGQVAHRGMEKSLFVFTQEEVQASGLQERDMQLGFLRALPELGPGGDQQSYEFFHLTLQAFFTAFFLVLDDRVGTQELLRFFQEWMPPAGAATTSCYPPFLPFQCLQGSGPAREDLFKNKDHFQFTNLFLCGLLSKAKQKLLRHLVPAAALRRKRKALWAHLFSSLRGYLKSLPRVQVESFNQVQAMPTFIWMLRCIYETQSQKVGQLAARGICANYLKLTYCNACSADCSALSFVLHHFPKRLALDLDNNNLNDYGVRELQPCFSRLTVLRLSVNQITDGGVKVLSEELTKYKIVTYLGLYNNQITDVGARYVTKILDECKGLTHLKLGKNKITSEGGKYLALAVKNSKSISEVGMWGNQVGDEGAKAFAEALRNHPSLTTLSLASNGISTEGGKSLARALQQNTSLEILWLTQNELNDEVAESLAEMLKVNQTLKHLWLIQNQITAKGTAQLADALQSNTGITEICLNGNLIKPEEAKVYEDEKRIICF
Put plainly: Antagonist activity at human NOD1 stably expressed in HEK293 cells co-expressing secreted alkaline phosphatase assessed as NF-kappaB induction by liquid handler-assisted reporter gene assay. It counts as cell-based.

Molecules are shown by their SMILES. The source made the active and inactive calls. No cut-off for these calls is given here. Some results are limits rather than exact numbers.

`CCCCCn1c(N)nc2c(C)cccc21`: the outcome in test [1] and in test [2] was Active. The result in test [3] was inactive. For the compound `CCCCCn1c(NC(C)=O)nc2ccccc21`, in test [4], the IC50 was over 10 µM.

For `CCCCCn1c(N)nc2c(Cc3ccccc3)cccc21`, the IC50 in test [4] was over 10 µM. As to `CCCCCn1c(N)nc2ccc3ccccc3c21`, in test [4], the IC50 was over 10 µM.

On to `CCCCCn1c(N)nc2c(OCc3ccccc3)cccc21`, for which the IC50 in test [4] is over 10 µM.

With `CCCCCn1c(N)nc2c(-c3ccccc3)cccc21`, the IC50 in test [4] is over 10 µM. `CCCCCn1c(N)nc2cc3ccccc3cc21`: the IC50 in test [4] was over 10 µM.
